Calls of active or inactive are those of the source. No cut-off for these calls is given here. Some results are limits rather than exact numbers.

This is an account of results in ChEMBL document CHEMBL4311940, “Design, Synthesis, and Biological Evaluation of 4-Methyl Quinazoline Derivatives as Anticancer Agents Simultaneously Targeting Phosphoinositide 3-Kinases and Histone Deacetylases” (J Med Chem, 2019).

Series [1] deals with HCT-116. Briefly: Induction of apoptosis in human HCT116 cells assessed as late apoptotic cells at 100 nM after 48 hrs by Annexin V-FITC/propidium iodide staining-based flow cytometric analysis (reference value: 3.87%). It counts as functional. (A flow cytometer gives signals particle by particle.)
The nature of series [2]: Drug level in tumor of human HGC27 cells xenografted in BALB/c mouse at 30 mg/kg, ip measured 0.5 hrs post last dose. Format: ADME, organism-based, Neoplasm. The note with it: read-out: Drug uptake. The gist of the method: (§1)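 HGC-27 xenografted nude mice dosed po (0.5% cmc/Tween 80) or ip (saline); at end of treatment, 0.5 h after final dose, plasma and tumor tissue collected and compound concentration measured (ng/mL plasma, ng/g tumor).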
Background: A xenograft is tissue or cells of one species grown in another, often human tumour cells in immunodeficient mice.

A short description of series [3]: Drug metabolism in rat bile assessed as hydrolyzed metabolite formation at 0.74 mg/kg, iv after 1 hr by LC/MS/MS analysis. It counts as ADME, organism-based. The note with it: in vivo.
For series [4], the species on record is Homo sapiens. The experiment in a line: Inhibition of HDAC/PI3K in human HCT116 cells assessed as increase in cleaved PARP level at 0.5 to 5 uM after 16 hrs by Western blot analysis. It counts as cell-based. The gist of the method:
(§2)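 Immunoblot of HCT116 lysates (RIPA). 40 μg protein per lane on 10−12% SDS-PAGE, transferred to nitrocellulose, blocked 0.5 h in 5% milk/TBST. Primary antibodies 1:1000 overnight at 4 °C, secondary 1:1000 for 1 h, bands visualized by enhanced ECL.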

For series [5], the system named is HGC-27. Briefly: Antitumor activity against human HGC27 cells xenografted in athymic nude BALB/c mouse assessed as tumor growth inhibition at 100 mpk, po measured 2 times every week. It counts as functional. The note with it: HGC-27, po, read-out: TGI.
In series [6] the test system is HCT-116. The experiment in a line: Antitumor activity against human HCT116 cells xenografted in po dosed athymic nude BALB/c mouse assessed as tumor growth inhibition measured 2 times every week. It counts as functional, organism-based. Put shortly: (§3)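 Female BALB/c-nu/nu mice, 6–8 weeks, given 2 × 10^6 HCT116 cells in 0.2 mL saline s.c. right flank; randomized at 100–200 mm3. Daily oral dosing in 0.5% cmc with Tween 80; vehicle controls.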

The target of series [7] is Phosphatidylinositol 4,5-bisphosphate 3-kinase catalytic subunit gamma isoform (Homo sapiens, UniProt P48736). Briefly: Binding affinity to wild-type human partial length PIK3CG (S144 to A1102 residues) expressed in mammalian expression system assessed as residual binding level at 1 uM by Kinomescan method relative to control. Put shortly:
(§4)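 Kinomescan binding screen at 1 μM across 97 kinases.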

For series [8], the system named is Mus musculus. Briefly: In vivo inhibition of PI3K in tumor of human HGC27 cells xenografted in athymic nude BALB/c mouse assessed as reduction in phosphorylated AKT expression at S473 residue by DAB staining based immunohistochemistry method. Format: functional, organism-based. Put shortly:
(§5)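 HGC-27 xenograft tumors from treated and vehicle mice immunostained for Ki67, Ac-H3 and p-AKT(S473) (200×); integrated optical density analysed; mean ± SEM, n = 5−7, one-way ANOVA versus vehicle.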

Series [9] in a line: Terminal half life in ICR mouse at 3 mg/kg, iv measured after 0.033 to 24 hrs by LC/MS/MS analysis. It counts as ADME, organism-based. The note with it: in vivo, read-out: beta t1/2 (converted). Put shortly: (§6)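 Male-unspecified ICR mice, 3 per group iv (3 mg/kg in 10% DMSO/saline) and 5 per group po (30 mg/kg in 0.5% cmc/0.3% Tween 80). Blood sampled 0.033 (iv) or 0.083 (po) to 24 h. Plasma extracted with acetonitrile, analysed by LC/MS/MS; noncompartmental analysis.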

Series [10] deals with Mus musculus. The experiment in a line: In vivo inhibition of PI3K/HDAC in tumor of human HGC27 cells xenografted in athymic nude BALB/c mouse assessed as reduction in phosphorylated Ki67 expression by DAB staining based immunohistochemistry method. It counts as functional, organism-based. Put shortly:
as §5

The subject of series [11] is NCI-H1299. The experiment in a line: Antiproliferative activity against human NCI-H1299 cells after 96 hrs by MTT assay. The note with it: NCI-H1299, 96 h. Format: functional, cell-based. (Formazan colour is commonly taken as a measure of viable cells.)
Series [12] is described as follows: Drug level in tumor of human HGC27 cells xenografted in BALB/c mouse at 200 mg/kg, po measured 0.5 hrs post last dose. It counts as ADME, organism-based, Neoplasm. The note with it: read-out: Drug uptake. Put shortly:
as §1

The test system of series [13] is HCT-116. The experiment in a line: Induction of apoptosis in human HCT116 cells assessed as live cells at 20 nM after 48 hrs by Annexin V-FITC/propidium iodide staining-based flow cytometric analysis (reference value: 89.6%). It counts as functional.
For series [14], the species on record is Homo sapiens. The experiment in a line: Inhibition of PI3K in human HCT116 cells assessed as reduction in AKT phosphorylation at S473 residue at 0.5 to 5 uM after 16 hrs by Western blot analysis. Format: cell-based. Put shortly:
as §2

Series [15] deals with DU-145. The experiment in a line: Antiproliferative activity against human DU145 cells after 96 hrs by MTT assay. It counts as functional, cell-based. The note with it: DU-145, 96 h.
The test system of series [16] is HCT-116. Briefly: Antitumor activity against human HCT116 cells xenografted in athymic nude BALB/c mouse assessed as tumor growth inhibition at 100 mpk, po measured 2 times every week relative to control. Format: functional. The note with it: HCT-116, po, read-out: TGI. Put shortly: as §3
The target in series [17] is Dual specificity tyrosine-phosphorylation-regulated kinase 1B (Homo sapiens) (UniProt Q9Y463). The experiment in a line: Binding affinity to wild-type human full length DYRK1B (M1 to S629 residues) expressed in bacterial expression system assessed as residual binding level at 1 uM by Kinomescan method relative to control. Put shortly:
as §4

The nature of series [18]: Drug level in BALB/c mouse plasma xenografted with human HGC27 cells at 30 mg/kg, ip measured 0.5 hrs post last dose. Format: ADME, organism-based. The gist of the method:
as §1

Series [19] can be described thus: Terminal half life in ICR mouse at 30 mg/kg, po measured after 0.083 to 24 hrs by LC/MS/MS analysis. It counts as ADME, organism-based. The note with it: in vivo, read-out: beta t1/2 (converted). Put shortly:
as §6

In series [20] the test system is Mus musculus. The experiment in a line: In vivo inhibition of HDAC in tumor of human HCT116 cells xenografted in athymic nude BALB/c mouse assessed as increase in acetylated histone-H3 expression by DAB staining based immunohistochemistry method. It counts as functional, organism-based. The gist of the method: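 HCT116 xenograft tumors from treated and vehicle mice stained immunohistochemically for Ki67, acetyl-H3 and p-AKT(S473) (200×); integrated optical density quantified; mean ± SEM, n = 5−7, one-way ANOVA versus vehicle.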

For series [21], the species on record is Homo sapiens. The experiment in a line: Selectivity ratio, ratio of IC50 for recombinant human N-terminal FLAG-tagged mTOR (1362 to end amino acids) to IC50 for recombinant human His-tagged PIK3CD/PIK3R1 expressed in baculovirus expression system.
Series [22] is filed under the species Homo sapiens. Briefly: Inhibition of PI3K in human HCT116 cells assessed as reduction in AKT phosphorylation at T308 residue at 0.02 to 0.5 uM after 16 hrs by Western blot analysis. It counts as cell-based. Put shortly:
as §2

Series [23] has as its target PI3-kinase p110-delta/p85-alpha (Homo sapiens, UniProt O00329). The experiment in a line: Inhibition of recombinant human His-tagged PIK3CD/PIK3R1 expressed in baculovirus expression system using PIP2 as substrate incubated for 1 hr by ADP-glo assay.
The species entered for series [24] is Homo sapiens. The experiment in a line: Selectivity ratio, ratio of IC50 for recombinant human His-tagged PIK3CG expressed in baculovirus expression system to recombinant human His-tagged PIK3CD/PIK3R1 expressed in baculovirus expression system.
For series [25], the species on record is Homo sapiens. The experiment in a line: Inhibition of HDAC/PI3K in human HCT116 cells assessed as increase in cleaved caspase-3 level at 0.02 to 0.5 uM after 16 hrs by Western blot analysis. It counts as cell-based. The gist of the method:
as §2

The species entered for series [26] is Homo sapiens. Briefly: Inhibition of PI3K in human HCT116 cells assessed as reduction in AKT phosphorylation at S473 residue at 0.02 to 0.5 uM after 16 hrs by Western blot analysis. Format: cell-based. The gist of the method:
as §2

Phosphatidylinositol 4,5-bisphosphate 3-kinase catalytic subunit gamma isoform, sequence (P48736 whole entry, looked up, the tested form may be a part, canonical isoform): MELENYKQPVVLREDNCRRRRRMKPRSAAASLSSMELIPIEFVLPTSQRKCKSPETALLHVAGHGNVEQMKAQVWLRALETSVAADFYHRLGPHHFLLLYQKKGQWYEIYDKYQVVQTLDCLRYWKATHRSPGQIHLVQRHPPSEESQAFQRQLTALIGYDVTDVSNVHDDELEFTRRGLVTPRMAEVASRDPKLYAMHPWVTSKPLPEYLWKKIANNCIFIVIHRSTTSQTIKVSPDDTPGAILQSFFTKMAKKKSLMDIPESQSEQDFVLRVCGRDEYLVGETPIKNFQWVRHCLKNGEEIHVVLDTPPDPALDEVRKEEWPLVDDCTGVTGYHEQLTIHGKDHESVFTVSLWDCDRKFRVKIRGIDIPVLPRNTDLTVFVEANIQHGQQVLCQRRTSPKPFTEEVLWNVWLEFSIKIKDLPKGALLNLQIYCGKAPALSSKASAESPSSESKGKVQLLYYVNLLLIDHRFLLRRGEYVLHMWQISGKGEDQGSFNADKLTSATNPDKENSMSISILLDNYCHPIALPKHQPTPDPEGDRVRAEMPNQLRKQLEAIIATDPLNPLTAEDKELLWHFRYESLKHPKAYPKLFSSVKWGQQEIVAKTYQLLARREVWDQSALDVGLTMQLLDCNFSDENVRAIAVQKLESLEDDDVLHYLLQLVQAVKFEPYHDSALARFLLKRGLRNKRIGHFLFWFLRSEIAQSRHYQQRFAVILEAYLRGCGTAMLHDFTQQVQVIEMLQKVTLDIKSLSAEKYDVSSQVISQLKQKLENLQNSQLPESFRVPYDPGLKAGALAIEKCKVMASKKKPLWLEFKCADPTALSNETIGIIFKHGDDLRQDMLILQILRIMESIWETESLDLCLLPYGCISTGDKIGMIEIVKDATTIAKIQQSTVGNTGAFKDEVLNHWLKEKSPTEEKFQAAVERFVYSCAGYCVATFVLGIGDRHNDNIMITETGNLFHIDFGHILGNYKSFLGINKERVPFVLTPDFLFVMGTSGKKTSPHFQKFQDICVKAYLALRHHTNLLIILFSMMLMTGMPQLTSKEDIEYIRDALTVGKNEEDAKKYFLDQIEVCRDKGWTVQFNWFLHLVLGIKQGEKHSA
PI3-kinase p110-delta/p85-alpha, sequence (P27986 whole entry): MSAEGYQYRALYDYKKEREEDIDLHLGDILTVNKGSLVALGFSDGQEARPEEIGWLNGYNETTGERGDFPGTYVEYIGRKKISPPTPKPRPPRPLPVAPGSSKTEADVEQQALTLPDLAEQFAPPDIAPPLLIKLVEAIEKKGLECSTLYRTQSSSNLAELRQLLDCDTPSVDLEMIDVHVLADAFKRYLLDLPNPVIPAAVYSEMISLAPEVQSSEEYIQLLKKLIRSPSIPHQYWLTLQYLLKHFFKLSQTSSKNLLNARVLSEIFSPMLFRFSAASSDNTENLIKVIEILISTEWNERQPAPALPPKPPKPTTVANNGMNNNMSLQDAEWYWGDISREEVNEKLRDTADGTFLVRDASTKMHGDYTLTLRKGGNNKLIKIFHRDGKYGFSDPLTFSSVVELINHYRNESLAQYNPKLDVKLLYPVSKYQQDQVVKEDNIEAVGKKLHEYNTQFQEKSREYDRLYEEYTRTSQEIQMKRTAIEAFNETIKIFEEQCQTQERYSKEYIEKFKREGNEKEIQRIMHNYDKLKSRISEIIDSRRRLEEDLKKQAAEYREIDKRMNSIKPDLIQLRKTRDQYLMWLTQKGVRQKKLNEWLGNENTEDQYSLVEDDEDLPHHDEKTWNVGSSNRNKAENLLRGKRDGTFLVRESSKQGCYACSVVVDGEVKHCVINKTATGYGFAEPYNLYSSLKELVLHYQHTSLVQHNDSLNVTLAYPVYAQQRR
PI3-kinase p110-delta/p85-alpha, sequence (O00329 whole entry): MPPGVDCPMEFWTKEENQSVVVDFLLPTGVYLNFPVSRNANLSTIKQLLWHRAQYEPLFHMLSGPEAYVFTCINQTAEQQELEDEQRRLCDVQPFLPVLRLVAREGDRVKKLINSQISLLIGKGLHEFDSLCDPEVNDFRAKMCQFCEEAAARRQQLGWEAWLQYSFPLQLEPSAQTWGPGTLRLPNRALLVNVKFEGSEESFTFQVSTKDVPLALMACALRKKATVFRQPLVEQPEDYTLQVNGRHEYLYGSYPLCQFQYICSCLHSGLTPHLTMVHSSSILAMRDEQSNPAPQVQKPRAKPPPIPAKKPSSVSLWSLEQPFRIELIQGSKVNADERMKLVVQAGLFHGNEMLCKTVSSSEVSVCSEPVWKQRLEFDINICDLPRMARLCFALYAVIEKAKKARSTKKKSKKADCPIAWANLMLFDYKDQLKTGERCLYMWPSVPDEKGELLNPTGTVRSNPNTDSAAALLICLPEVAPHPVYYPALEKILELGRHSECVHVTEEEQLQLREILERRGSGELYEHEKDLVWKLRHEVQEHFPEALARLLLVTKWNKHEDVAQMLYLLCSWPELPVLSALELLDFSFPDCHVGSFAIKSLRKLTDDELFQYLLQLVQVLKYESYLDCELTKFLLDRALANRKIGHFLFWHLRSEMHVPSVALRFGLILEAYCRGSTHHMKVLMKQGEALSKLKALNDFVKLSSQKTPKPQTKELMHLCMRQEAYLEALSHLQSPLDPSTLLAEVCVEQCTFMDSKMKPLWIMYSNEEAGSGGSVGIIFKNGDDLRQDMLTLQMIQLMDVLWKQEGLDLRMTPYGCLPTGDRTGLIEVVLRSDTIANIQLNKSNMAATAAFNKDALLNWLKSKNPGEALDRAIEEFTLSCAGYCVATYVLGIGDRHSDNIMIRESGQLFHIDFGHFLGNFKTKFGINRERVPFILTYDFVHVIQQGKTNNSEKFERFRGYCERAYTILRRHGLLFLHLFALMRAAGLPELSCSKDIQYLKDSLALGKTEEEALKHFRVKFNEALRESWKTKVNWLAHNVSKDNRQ
Dual specificity tyrosine-phosphorylation-regulated kinase 1B (Homo sapiens), sequence (Q9Y463 whole entry, looked up, the tested form may be a part): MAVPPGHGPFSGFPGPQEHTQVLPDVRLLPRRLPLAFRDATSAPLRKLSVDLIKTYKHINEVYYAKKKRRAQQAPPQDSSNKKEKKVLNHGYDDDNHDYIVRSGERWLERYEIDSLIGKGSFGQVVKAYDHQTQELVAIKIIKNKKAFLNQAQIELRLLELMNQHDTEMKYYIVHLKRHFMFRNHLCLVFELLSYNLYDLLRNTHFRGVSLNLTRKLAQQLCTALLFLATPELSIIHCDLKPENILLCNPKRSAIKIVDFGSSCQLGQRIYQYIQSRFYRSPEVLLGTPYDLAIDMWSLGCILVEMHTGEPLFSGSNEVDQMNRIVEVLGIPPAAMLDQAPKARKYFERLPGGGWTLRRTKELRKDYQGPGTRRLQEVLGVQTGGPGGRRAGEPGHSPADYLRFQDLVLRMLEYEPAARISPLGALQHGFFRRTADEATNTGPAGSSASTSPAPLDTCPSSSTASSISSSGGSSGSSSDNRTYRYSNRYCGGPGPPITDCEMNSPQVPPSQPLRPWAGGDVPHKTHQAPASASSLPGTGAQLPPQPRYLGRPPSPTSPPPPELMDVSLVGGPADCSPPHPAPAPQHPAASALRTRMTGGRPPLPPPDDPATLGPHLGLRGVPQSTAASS

What is called IC50 is the concentration that inhibits the measured activity by half. With `COc1ncc(-c2cc(OCCCCCCC(=O)NO)c3ncnc(C)c3c2)cc1F`, the Activity in [1] is 7.97%; in series [6], “Dose-dependent effect”; in series [7], 1.4%; in series [13], 88.6%; in [17], 29%. Besides, the values for the concentration at 0.5 h in [2], in [12] and in series [18] were 370 ng/g, 105 ng/g and 577 ng/mL, respectively. The Drug metabolism result in series [3] is on record as “Metabolite_Detected”. For the same molecule, the inhibition result in series [4], in series [8], in [10] and in [14] was “Active” in each case. Moreover, the inhibition in vivo at 100 mg/kg in series [5] worked out at 15.2%; in series [16], 18.3%. For the same molecule, the half-life was 0.33 h in [9] and 2.07 h in series [19]. The IC50 in series [11] was found to be 1000 nM; in [15] it was 540 nM. In addition, the inhibition entry in series [20] is “Dose-dependent effect”.

With `COc1ccc(-c2cc(OCCN(C)c3ncc(C(=O)NO)cn3)c3ncnc(C)c3c2)cn1`, the Activity was 9.92% in series [1] and 83.6% in series [13]. The Ratio IC50 is above 27 in [21] and above 5 in [24]. In addition, the inhibition entry in [22], in [25] and in series [26] was “Active” each time. Besides, the IC50 in series [23] was 29 nM; in [11], 180 nM; in series [15], 66 nM.
